NTR1 ag: activates human neurotensin receptor 1; NTR1-U2OS beta-arrestin-GFP spot imaging, agonist mode; activation, % at 20 µM; 330,000 tested, 0.17% active; AID 493036;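 active means activation at or above 40% of the spot to cytoplasm intensity ratio, with at least 20 cells analyzed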;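 further: 0% = DMSO without peptide and 100% = 100 nM NTR1 peptide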
MC4R barr agon: agonists of human melanocortin 4 receptor (MC4R) beta-arrestin; 360,000 tested, 0.98% active; P32245; AID 540308; U2OS MC4R beta-arrestin complementation, luminescence; percent of melanotan II response, DMSO zero; activation, % at 8.9 µM;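 active means activation above a per-plate cutoff, the mean activation of sample wells on that plate plus 3 SD, cut at about 8% in these data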
Target sequence (P32245 whole entry, looked up): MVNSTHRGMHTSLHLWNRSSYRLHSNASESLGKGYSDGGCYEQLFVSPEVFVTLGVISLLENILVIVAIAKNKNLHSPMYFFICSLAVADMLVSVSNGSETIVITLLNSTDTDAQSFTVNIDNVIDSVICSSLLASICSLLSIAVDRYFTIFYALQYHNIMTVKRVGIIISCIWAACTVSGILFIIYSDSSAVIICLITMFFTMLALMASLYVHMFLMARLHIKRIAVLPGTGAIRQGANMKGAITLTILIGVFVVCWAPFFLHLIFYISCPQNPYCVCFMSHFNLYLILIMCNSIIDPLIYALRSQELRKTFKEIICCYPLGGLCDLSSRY
MC4R antagonist: antagonists of human melanocortin 4 receptor (MC4R); MC4R-expressing cells, MTII-stimulated cAMP, LANCE TR-FRET; AID 540295; inhibition, % at 6.5 µM; 360,000 tested, 0.48% active; P32245;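 active means inhibition above its plate's cutoff, the mean of tested wells on that plate plus 3 SD, cut at about 29% in these data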;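 further: 0% = Melanotan II alone and 100% = Melanotan II plus saturating MCL0020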
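material = U2OS cells stably expressing human melanocortin 4 receptor (MC4R) | also added = Melanotan II challenge | dosing = single nominal compound dose of 6.5 µM | detection = TR-FRET with Eu-cAMP and labeled anti-cAMP, 671 nm | replication = singlicate | timing = compound 30 min, challenge 1 h, detection 1 h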
AI-2 QS mod: modulates the Vibrio harveyi AI-2 quorum sensing system; Vibrio harveyi JMH597 AI-2 luminescence/OD600 ratio, 9 h; hits give low values; strain lacks LuxN and CqsS sensors; 0 = neutral-control median; activity change, % at 7.5 µM; 300,000 tested, 0.4% active; in the data active means activity change below about -75%, passing the limit was not always enough;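 further: luminescence divided by OD600 gain over 9 h not by final OD600 alone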
The depositor's hits bear a star; u = inconclusive; x = no result shown. Rows were chosen to be rich in hits. Some 1.8% of all compounds tested hit in one or more screens of this group.

SMILES	NTR1 ag	MC4R barr agon	MC4R antagonist	AI-2 QS mod
COC12CC(=O)C(C(C)=O)=C(O)C1(C)c1c(O)c(C)c(O)c(C(C)=O)c1O2 (stereo not given)	x	2	3	x
O=C1c2ccccc2C(=O)C1(CO)c1ccc(OC(F)F)cc1	2	-3	1	10
Cc1ccc(NC(=O)CSCC(=O)Nc2cccc(S(=O)(=O)N3CCCCCC3)c2)cc1	6	2	15	x
CCCC[C@@H]1C=C(C(=O)O)[C@H](c2ccc(Cl)c(Cl)c2)N1S(=O)(=O)c1ccc(C)cc1	9	0	1	x
CC(=O)Nc1ccc(S(=O)(=O)NCCC(=O)OCC(=O)NNC(=O)c2ccccc2)cc1	1	-3	2	19
CCCCOc1ccc(S(=O)(=O)NNC(=O)c2cc3ccccc3o2)cc1	4	5	-2	42
O=C(Cc1ccccc1F)Nc1ccc(S(=O)(=O)Nc2ncccn2)cc1	-1	0	6	-76*
COc1cc(S(=O)(=O)Nc2ccc3c(c2)C(=O)N(C)C3=O)ccc1NC(C)=O	-2	-1	0	x
CCn1c(SCC(=O)Nc2cc(C)on2)nc2sc3c(c2c1=O)CCCC3	2	17*	0	33
Cc1cccc(OCC(=O)O/N=C(\N)c2ccc(Cl)cc2)c1	0	12*	-2	u
O=C(Cn1cnc2ccccc2c1=O)Nc1nc2ccccc2s1	2	2	3	-23
Cc1cccc(C(=O)NNC(=O)c2c(O)c3ccccc3n(C)c2=O)c1	0	2	1	31
O=C(Cn1cc(/C=C\[N+](=O)[O-])c2ccccc21)Nc1ccccc1	47*	-3	-9	20
O=C(OCc1ccc(Br)cc1)c1cnc(Cl)c(Cl)c1	14	-2	33*	6
O=C(NC(=S)Nc1ccc(F)c(Cl)c1)C1CC1	0	-3	-3	-78*
O=c1[nH]cc(F)c(=O)[nH]1	x	-1	2	-88*
COc1ccc(NC(=O)CN(C)C(=O)c2sc3cc(Cl)ccc3c2Cl)cc1	13	-1	9	19
COC(=O)c1cc(C(=O)c2ccc(C(C)(C)C)cc2)c[nH]1	5	0	-3	-85*
COc1ccc(-c2ccc3c(c2)c(-c2cccs2)c(-c2cc(OC)cc(OC)c2)n3C)cc1	0	-2	-2	x
Cc1cc(C)n(/N=C/c2cccs2)c(=O)c1C#N	-2	-2	-4	13
O=C(Nc1ccsc1C(=O)NC1CCCCC1)c1ccc(F)cc1	10	12*	15	8
Cc1ccc(S(=O)(=O)Nc2ccccc2F)cc1C(=O)N1CCCC1	0	-1	4	x
CCNc1nc(NCC)nc(N/N=C/c2ccc([N+](=O)[O-])o2)n1	6	-3	-5	-158*
CN1CCN(C2Cc3cc(Cl)ccc3Sc3cc(F)ccc32)CC1 (stereo not given)	11	5	9	8
Cc1ccc(NC(=O)C(=O)NCC2CCCO2)cc1 (stereo not given)	-1	-1	-1	17
SMILES	NTR1 ag	MC4R barr agon	MC4R antagonist	AI-2 QS mod
O=C(O)c1ccc(N/N=C/C(Br)=C/c2ccccc2)cc1	7	2	-2	-94*
O=C(O)c1cc(N=Cc2c(O)c3ccccc3oc2=O)ccc1O	0	0	-3	7
O=C(N/N=C\c1ccc([N+](=O)[O-])o1)C1COc2ccccc2O1 (stereo not given)	0	-1	13	-87*
O=C(COc1ccccc1)Nc1ccc(CSc2ccccc2)cc1	-5	10*	11	6
C/C(=N\Nc1nc2ccccc2[nH]1)c1ccc([N+](=O)[O-])cc1	2	9.5*	-3	5
O=C1Nc2ccc(Br)cc2/C1=C/C(=O)c1ccc2c(c1)OCO2	55*	-5	-4	24
Cc1cccn2c(=O)c3cc(C(=O)NCCc4ccccc4)c(=N)n(Cc4ccco4)c3nc12	57*	0	-38	x
CC1CCN(c2ccc3c(c2)S(=O)(=O)c2cccc(C(=O)NC4CC4)c2C3=O)CC1	2	0	-3	x
CCC(=O)NC(=S)Nc1cccc(Cl)c1N1CCCCC1	50*	0	4	13
CNC[C@H](CC1CCCCC1)NC[C@H](Cc1ccccc1)NCCC12CC3CC(CC(C3)C1)C2	5	26*	27	4
Cc1c(Cl)ccc2sc(NC(=O)CN3C(=O)c4ccccc4C3=O)nc12	0	-1	-4	-95*
CC(C)(C)OC(=O)NCc1ccc(CNC(=O)c2[nH]cnc2C(=O)NC2CCN(C(=O)OC(C)(C)C)CC2)cc1	12	1	-4	x
COc1ccc(CCNC(=O)C(=O)NCc2ccccn2)cc1	0	-2	14	-79*
O=C1c2[nH]nc(-c3ccccc3O)c2C(c2ccccc2)N1Cc1ccco1 (stereo not given)	2	9.2*	-5	29
COc1ccc(/C=N/NC(=O)Cn2nnc3ccccc32)cc1OC	0	-1	1	-92*
CC(=O)C[C@@H](O)CC(=O)[C@@H]1OC(=O)CCCCCCCCc2ccccc21	0	2	0	x
O=[N+]([O-])c1ccc(-c2ccn[nH]2)o1	-2	0	5	-129*
Cc1c(Nc2nc(-c3ccc(Cl)cc3)cs2)c(=O)n(-c2ccccc2)n1C	2	-1	9	-86*
CC(=O)c1cccc(NC(=O)CN(C)S(=O)(=O)c2ccc3c(c2)CC(C)N3C(C)=O)c1 (stereo not given)	0	-2	-2	12
O=C(CN(CCc1ccccc1)S(=O)(=O)c1ccc(Br)cc1)N/N=C/c1ccc2c(c1)OCO2	26	8.5*	12	12
Cn1cc(C(=O)N2CCN(c3cccc(Cl)c3)CC2)c(=O)c2cc(S(=O)(=O)N3CCOCC3)ccc21	-1	-3	8	9
C#CCOCCOCCOCCNc1nc(N2CCN(C(=O)CCCCCCCCCCNC(=O)[C@@H](CCSC)n3cc(CCO)nn3)CC2)nc(N2CCN(C(=O)CCCCCCCCCCNC(=O)[C@H](CCCN=C(N)N)n3cc(C[C@@H](C)CC)nn3)CC2)n1	8	0	60*	x
O=C(NCCNS(=O)(=O)c1cccc(C(F)(F)F)c1)c1cc(OCC(F)(F)F)ccc1OCC(F)(F)F	-1	28*	3	-5
CCCCOC(=O)Oc1ccc2c(=O)c(Oc3cccc(C)c3)coc2c1	0	0	3	-77*
Cn1c(-c2cccc([N+](=O)[O-])c2)cnc1NCc1cccc([N+](=O)[O-])c1	2	0	16	19
CC(C)c1ccc(S(=O)(=O)Nc2ccc(-n3cnnn3)cc2)cc1	1	-1	8	x
OCCN1CCN(C2Cc3cc(Cl)ccc3Sc3ccc(Cl)cc32)CC1 (stereo not given) (tested in a mixture with another compound)	10	9.3*	2	33
Cc1ccc(O)c(CNc2nccs2)c1	0	0	10	-39
O=C(OCCOc1ccc(Br)cc1)c1ccc(Cl)nc1	0	9.2*	26	2
CCCCc1cc(=O)oc2cc(C)cc(OCC(=O)Nc3cccnc3)c12	1	8.7*	1	9
